Structures are written as SMILES. In all, about 2,500 compounds went through this assay and about 460 (18%) were called active. The list is a sample of the results. Values without a mark were called inactive.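 The calls were made as follows: active = mean activation above a cutoff of low control average plus 3 SD from the earlier screen (cut at about 12% in these data); inactive = the rest.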

The assay in a line: compound fluorescence interference without thin filaments, confirmation, artefact control for cardiac RTF calcium sensitizer project, biochemical (AID 504382). The note with it: IANBD fluorescence interference counterscreen, buffer, EC20 Ca2+; at 7.2 µM; hits give high values; scaled: EC20 calcium 0, EC100 calcium 100. In short, it runs like this:
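timing = compound incubation 15 min at 25 °C before fluorescence reading | technique = fluorescence at 480 nm excitation, 540 nm emission | evaluation = interference relative to controls | replication = triplicate wells per compound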
(In general: The purpose of a counterscreen is to sort out artefacts and off-target activity.)
`CCCC(NC(=O)CCc1c(C)c2cc3c(-c4ccccc4)coc3cc2oc1=O)C(=O)O` (stereo unspecified): the fluorescence artifact activation is 35.8% (active).

Turning to `COc1ccccc1N1CCN(c2ccc([N+](=O)[O-])cc2Cl)CC1`, the fluorescence artifact activation is 18.9% (active).

As to `CCn1cc(Cl)c(C(=O)NNC(=O)CCn2cc([N+](=O)[O-])cn2)n1`, the fluorescence artifact activation was -0.04%.

On to `Cn1cnnc1Sc1nc2ccccc2nc1NS(=O)(=O)c1ccccc1`, for which the fluorescence artifact activation is 4.87%.

Take `COCCN1C(=O)N[C@@H](c2cccc(C(F)(F)F)c2)C(C(=O)OC)=C1C`: the fluorescence artifact activation is 13.5% (active).

Consider `CC(=O)Nc1cccc(NC(=O)CSc2nnc(Cc3cccn3C)n2CCc2ccccc2)c1`, for which the fluorescence artifact activation is 2.41%.

For `CCOC(=O)C(C#N)C(c1cccnc1)c1c(C)[nH][nH]c1=O` (stereo unspecified), the fluorescence artifact activation was 0.03%.

For the compound `COc1cc2c3nnc(-c4ccc(F)cc4)c-3cn(Cc3cccc(C)c3)c2cc1OC`, the fluorescence artifact activation was 0.48%.

Turning to `Cc1c(CN2CCCC(C)C2)c(O)n(CCO)c(=O)c1C#N` (stereo unspecified), the fluorescence artifact activation was 1.74%.

For the compound `CS(=O)(=O)N(CC(=O)O)Cc1cccc(CN(CC(=O)O)S(C)(=O)=O)c1`, the fluorescence artifact activation was 0.86%.

For `CN(C)c1ccc(/C=C2\SC(=S)N(Nc3ncc(C(F)(F)F)cc3Cl)C2=O)cc1`, the fluorescence artifact activation was 1.93%.

For the compound `Cc1cc(NC(=O)COC(=O)C(Cc2ccccc2)NC(=O)c2ccco2)no1` (stereo unspecified), the fluorescence artifact activation is 9.69%.

Consider `Cc1ccc(-n2nnnc2C(=Cc2ccc(N(C)C)cc2)c2nnnn2-c2ccc(C)cc2)cc1`, for which the fluorescence artifact activation was 0.09%.

Regarding `CN(C)C(CNC(=O)c1cccc(S(=O)(=O)N(C)C)c1)c1ccccc1` (stereo unspecified), the fluorescence artifact activation is 4.02%.

Turning to `Nc1nc2ccccc2n1CCOc1ccc(Br)cc1`, the fluorescence artifact activation is 0.41%.

Turning to `Nc1ccc2cc3[nH]c4cc(N)ccc4c3nc2c1`, the fluorescence artifact activation was 2.11%.

For `CCN(CC)c1ccc(/C=C(/C#N)c2nc3ccccc3[nH]2)c(OC(C)C)c1`, the fluorescence artifact activation was 41.8% (active).

`COC(=O)Cn1c(C)c(/C=C/c2cc[n+](C)cc2)c2ccccc21`: the fluorescence artifact activation is 0.1%.

For the compound `COC(=O)N1c2ccccc2CCc2ccccc21`, the fluorescence artifact activation is 1.49%.

Regarding `CN(C)S(=O)(=O)c1ccc2c(c1)/C(=C/c1cc3c([nH]1)CCCC3)C(=O)N2`, the fluorescence artifact activation was 3.96%.

Consider `O=C(NN1C(=O)c2ccccc2NC1c1ccco1)c1ccccc1` (stereo unspecified), for which the fluorescence artifact activation is 0.03%.

As to `CCN1C(=O)/C(=C/c2ccc(N3CCCC3)cc2)NC1=S`, the fluorescence artifact activation is 0.26%.

`COc1ccc(/C=C2\SC(=O)NC2=S)cc1OC`: the fluorescence artifact activation was 0.32%.

For `O=C(O)c1ncc(-c2ccccc2)cn1`, the fluorescence artifact activation was 43.6% (active).

Turning to `CCN1CCN(c2c(/C=C3\SC(=S)N(Cc4ccco4)C3=O)c(C)c(C#N)c(=O)n2C)CC1`, the fluorescence artifact activation is 0.03%.

On to `Cc1cccn2c(=O)c(/C=C3\SC(=S)NC3=O)c(NCCCN3CCOCC3)nc12`, for which the fluorescence artifact activation is 21.4% (active).

With `Cc1ccc(-c2nc(N)sc2CC(=O)OCC(=O)NCCC(C)C)cc1`, the fluorescence artifact activation is 2.4%.

As to `CC(C)c1ccc(C2c3[nH]c4ccccc4c3C[C@H]3C(=O)N(c4ccccc4C(=O)N4CCC(C(=O)O)CC4)C(=O)N23)cc1` (stereo partly specified), the fluorescence artifact activation was 0.07%.

With `CN1CCN(S(=O)(=O)c2cccc(C(=O)Oc3cccc(Br)c3)c2)CC1`, the fluorescence artifact activation was 0.74%.

As to `CCN(CC(=O)Nc1ccccc1C(=O)NC1CC1)Cc1cccs1`, the fluorescence artifact activation is 25.6% (active).

Turning to `O=C(Nc1ccccc1N1CCOCC1)C1CCN(S(=O)(=O)c2ccccc2F)CC1`, the fluorescence artifact activation is -0.05%.

Take `CC(C)C(=O)c1cc2c(cc1NC(=O)c1ccccc1)OCCO2`: the fluorescence artifact activation was 0.02%.

Regarding `NC(=O)CC[C@@H]1NC(=O)[C@H](Cc2ccc(O)cc2)NC(=O)c2cc([N+](=O)[O-])cc(F)c2OCC[C@@H](C(N)=O)NC1=O`, the fluorescence artifact activation is 0.02%.

Turning to `CC(C)(CO)NCC#Cc1ccccc1`, the fluorescence artifact activation is -0.01%.

Turning to `CC(Sc1nc2ncc(Cl)cc2[nH]1)C(=O)Nc1ccc(C(N)=O)cc1` (stereo unspecified), the fluorescence artifact activation is -0.03%.

Consider `O[C@@H]1CN(C2CCCCC2)CC[C@H]1N1CCN(CCc2ccccc2)CC1`, for which the fluorescence artifact activation was 7.79%.

`CCN1C(=O)/C(=C/C=C2/SCCN2C)SC1=S`: the fluorescence artifact activation was 10.2%.

Consider `O=C(O)CSc1nc2ccccc2nc1Cc1ccccc1F`, for which the fluorescence artifact activation is 163% (active).

Turning to `COc1ccc(C2OC34CCCCC3C(C#N)(C#N)C2(C#N)C(=N)O4)cc1` (stereo unspecified), the fluorescence artifact activation was 0.16%.

Regarding `Cc1ccc2c(c1)c(/C=C/c1cc[n+](C)cc1)c(C)n2C`, the fluorescence artifact activation was 1.43%.

With `O=C(CNC(=O)c1cccc(Cl)c1)N/N=C/c1cccnc1`, the fluorescence artifact activation was 0.03%.

For `O=C(CSc1ccc(Cl)cc1)Nc1cccc(NC(=O)c2ccco2)c1`, the fluorescence artifact activation was 0.39%.

For `c1ccc(-c2nc(-c3ccco3)n3ccccc23)cc1`, the fluorescence artifact activation was 0.05%.

For the compound `Cc1cn2c(N)c(C=C3C=C(Cl)C(=O)C(Cl)=C3)c(=O)nc2s1`, the fluorescence artifact activation was 4.46%.

Turning to `Cc1ccc(NC(=O)CN(C)c2ccc(S(=O)(=O)N3CCCC3)cn2)cc1`, the fluorescence artifact activation was 18.6% (active).

For the compound `CC(CCc1ccc(O)cc1)NCCC(c1ccccc1)c1ccccc1` (stereo unspecified), the fluorescence artifact activation is 13.1% (active).

On to `O=C(NCC1CCCO1)c1cccc2c1C(=O)c1ccc(N3CCC(Cc4ccccc4)CC3)cc1S2(=O)=O` (stereo unspecified), for which the fluorescence artifact activation was 0.63%.

For the compound `O=c1cc2c(c(-c3ccccc3)n1Cc1ccccc1)[C@H](CCO)NC2`, the fluorescence artifact activation is 0.32%.

As for `CCOCCCNC(=S)NCCCNc1nc2c(C)cc(C)cc2cc1C#N`, the fluorescence artifact activation is 0.14%.

As to `CCOc1ccc(S(=O)(=O)n2ccnc2)c2ccccc12`, the fluorescence artifact activation is 2.67%.

As to `COc1ccc(/C=N/NC(=O)C(Cc2c[nH]c3ccccc23)NC(=O)OCC(C)C)cc1[N+](=O)[O-]` (stereo unspecified), the fluorescence artifact activation was 0.1%.

On to `Cc1ccc(-c2nc3sc(C#N)c(N)n3c(=O)c2C#N)cc1`, for which the fluorescence artifact activation is 0.13%.

As to `Cc1cc(C)n(-c2nc3ccccc3nc2Nc2ccc3[nH]c(=O)[nH]c3c2)n1`, the fluorescence artifact activation is 4.66%.

In the case of `CS/C(=N\S(=O)(=O)c1cccs1)Nc1cccc(Cl)c1C`, the fluorescence artifact activation is 16.4% (active).

`COc1ccccc1C(=O)Nc1ccc(OC(C)C(=O)N2CCOCC2)cc1` (stereo unspecified): the fluorescence artifact activation was 822% (active).

Take `O=C1c2ccccc2-c2onc3ccc(Oc4ccccc4)c1c23`: the fluorescence artifact activation is 0.44%.

`Cc1cc(NC(=O)/C(C#N)=C/c2ccc(-c3ccc(SC(F)F)cc3)o2)n(-c2ccccc2)n1`: the fluorescence artifact activation is 291% (active).

Take `CCOCCn1c(CN2CCN(CC)CC2)nc2c1c(=O)n(C)c(=O)n2C`: the fluorescence artifact activation was 21.1% (active).

Take `COc1ccc(Cn2nnc3ccccc32)cc1`: the fluorescence artifact activation was 0.37%.

With `C#CCN1C(=O)S/C(=C/C=C/c2ccc(N(C)C)cc2)C1=O`, the fluorescence artifact activation was 0.36%.

Take `CCOC(=O)C1=C(COC(=O)c2ccc3ccccc3c2O)NC(=O)NC1C` (stereo unspecified): the fluorescence artifact activation is 0.49%.

Consider `N=c1c2c(ncn1Cc1ccco1)Oc1cc(O)ccc1C2c1ccccc1` (stereo unspecified), for which the fluorescence artifact activation is 20% (active).

Turning to `O=C(CN1C(=O)c2ccccc2C1=O)N1CCN=C1c1ccccc1`, the fluorescence artifact activation was 19.8% (active).

Regarding `CS(=O)(=O)N(CC(=O)NCCSCc1ccccc1)c1ccccc1`, the fluorescence artifact activation was 0.13%.

`O=C(c1ccccc1Nc1ccc(SC(F)F)cc1)N1CCCCC1`: the fluorescence artifact activation was 0.06%.

For `O=C(N/N=C/c1cc([N+](=O)[O-])ccc1N1CCNCC1)c1ccc([N+](=O)[O-])cc1`, the fluorescence artifact activation is 5.53%.

Take `CS(=O)(=O)c1ccc(C(=O)OCC(=O)Nc2cccnc2Cl)cc1[N+](=O)[O-]`: the fluorescence artifact activation is 0%.

As for `Cn1c(O)c(/C=N/NC(=O)c2cc3ccccc3cc2O)c2ccccc21`, the fluorescence artifact activation was 70% (active).

For `Cc1cc(C)n(-c2ccc(C(=O)O)cc2)n1`, the fluorescence artifact activation was 0.39%.

Turning to `Fc1ccc(C2=CC(c3ccco3)n3ncnc3N2)cc1` (stereo unspecified), the fluorescence artifact activation is 3.08%.

For the compound `CN1CCS/C1=C\C=C1/SC(=S)N(CC(=O)O)C1=O`, the fluorescence artifact activation was -0.02%.

As to `COc1cccc(C(=O)NC2CC3CCCC(C2)N3CC(=O)Nc2ccc(N(C)C)cc2)c1` (stereo unspecified), the fluorescence artifact activation was 3.62%.

Take `COc1ccc2c(c1)cc(C(=O)N[C@@H](CCSC)C(=O)N1CCC[C@H]1C(=O)O)n2C`: the fluorescence artifact activation was 1.37%.

Turning to `O=C(Nc1ccccc1-c1ccccc1)c1ccc(Cl)c([N+](=O)[O-])c1`, the fluorescence artifact activation is 8.22%.

Regarding `CCc1ccc(C2C(C#N)=C(N)SC(N)=C2C#N)s1`, the fluorescence artifact activation is 0.05%.

For the compound `Cc1ccsc1C1C=C(c2cccc(Br)c2)Nc2ncnn21` (stereo unspecified), the fluorescence artifact activation was -0.01%.

With `CN(CC(=O)NCc1ccc(Cl)cc1)S(=O)(=O)c1cccc2cccnc12`, the fluorescence artifact activation was 0.14%.

In the case of `CCCCCCCCOc1ccc(C2OC34CCCCC3C(C#N)(C#N)C2(C#N)C(=N)O4)cc1` (stereo unspecified), the fluorescence artifact activation was 4.01%.

As for `CCN(CC)c1ccc2cc(C(C)=O)c(=O)oc2c1`, the fluorescence artifact activation is 0.03%.

As to `C=CCn1cc(/C=C/c2cc[n+](C)cc2)c2ccccc21`, the fluorescence artifact activation was 0.14%.

Regarding `COc1cc2c(cc1[N+](=O)[O-])-c1ccccc1C2`, the fluorescence artifact activation was 70.4% (active).

Consider `Cc1ccc(S(=O)(=O)c2cccc(S(=O)(=O)N3CCOCC3)c2)cc1S(=O)(=O)N1CCOCC1`, for which the fluorescence artifact activation was 6.87%.

As to `O=[N+]([O-])c1ccc(N(c2ccccc2)c2ccccc2)cc1`, the fluorescence artifact activation is 2.48%.

Take `C=CCn1c(=O)/c(=C/c2cc(OC)c(OC)c(OC)c2)s/c1=C(/C#N)c1nc2ccccc2n1C`: the fluorescence artifact activation is 0.02%.

On to `CCC(C)[C@H](NC(=O)N1CCC(C)CC1)C(=O)OC` (stereo partly specified), for which the fluorescence artifact activation is -0.05%.

As to `COc1cc(OC)c(OC)cc1/C=C/C(=O)c1ccc(NS(=O)(=O)c2ccc(C)cc2)cc1`, the fluorescence artifact activation is 0.29%.

Regarding `COc1cccc(F)c1C(=O)NC(=O)Nc1ccc2nc(C)oc2c1`, the fluorescence artifact activation was 42.8% (active).

Turning to `O=C(Nn1cnnc1)c1cc([N+](=O)[O-])cc([N+](=O)[O-])c1`, the fluorescence artifact activation was 0.03%.

Turning to `COc1cc(/C=C2\N=C3CCCCCN3C2=O)ccc1O`, the fluorescence artifact activation was -0.06%.

With `COC(=O)C1CSc2[nH]c(=O)sc2C1c1ccccc1` (stereo unspecified), the fluorescence artifact activation is 0.07%.

In the case of `CC(C)c1ccc(OCC(=O)NC(Cc2c[nH]c3ccccc23)C(=O)O)cc1` (stereo unspecified), the fluorescence artifact activation is 0.01%.

The values are drawn from PubChem BioAssay AID504382 (The Scripps Research Institute Molecular Screening Center, 2011).
